The values below come from ChEMBL document CHEMBL3822395, “2-Aryl-3-(2-morpholinoethyl)thiazolidin-4-ones: Synthesis, anti-inflammatory in vivo, cytotoxicity in vitro and molecular docking studies” (Eur J Med Chem, 2016).

In data set [1] the test system is Mus musculus. Description: Antiinflammatory activity in BALB/c mouse ear assessed as inhibition of croton oil-induced ear swelling up to 333 mg/kg administered topically on ear measured at 6 hrs relative to control. It is filed as functional, organism-based. The essentials: (§1)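 Male BALB/c mice, 3 per group, dosed at 33–333 mg/Kg. Ears were checked at 6 h for heat, redness and swelling against a croton oil-induced control (2 μg/ear in acetone).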

In data set [2] the test system is Mus musculus. Description: Antiinflammatory activity in BALB/c mouse ear assessed as inhibition of croton oil-induced ear redness up to 333 mg/kg administered topically on ear measured at 6 hrs relative to control. It is filed as functional, organism-based. In a few lines:
as §1

For data set [3], the system named is Mus musculus. Description: Antiinflammatory activity in BALB/c mouse ear assessed as inhibition of croton oil-induced heat in ear up to 333 mg/kg administered topically on ear measured at 6 hrs relative to control. It is filed as functional, organism-based. The essentials: as §1
In data set [4] the test system is Mus musculus. Description: Antiinflammatory activity in BALB/c mouse assessed as inhibition of croton oil-induced ear edema at 166 mg/kg administered topically on ear measured at 6 hrs. It is filed as functional. Particulars: topical. In a few lines:
(§2)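 Male BALB/c mice (25-35 g, mean 30 g), 3 per group. Ear edema induced with croton oil 2 μg/ear in acetone. Compounds were dosed at 33, 100, 166 and 333 mg/Kg, with indomethacin 33 mg/Kg as positive control. At 6 h a 6 mm ear punch was weighed and compared with untreated ears (edema index). Inhibition % = 100 × (1 − Vt/Vc) versus the control group.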

Data set [5] in a line: Cytotoxicity against African green monkey Vero cells assessed as cell viability at 62.5 ug/ml by MTT assay. It is filed as cell-based. Particulars: chlorocebus sabaeus, read-out: Activity. In a few lines:
(§3)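 Vero cells were seeded at 2×10^6 cells mL⁻¹ in E-MEM with 10% FBS and antibiotics, then left to attach for 24 h and 48 h before treatment. Dilutions were 62.5–1000 µg/mL in E-MEM. After a PBS wash, cells got MTT 1 mg/mL for 4 h at 37 °C in the dark. Formazan was dissolved in DMSO and read at 540 nm. Viability % = AT/AC × 100. Three independent experiments.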
Background: Tetrazolium assays rely on reduction of a dye to a coloured formazan, in cell work by metabolically active cells.

Data set [6] can be described thus: Cytotoxicity against African green monkey Vero cells assessed as cell viability at 125 ug/ml by MTT assay. Conditions: chlorocebus sabaeus, read-out: Activity. It is filed as cell-based. In a few lines: as §3
The nature of data set [7]: Cytotoxicity against African green monkey Vero cells assessed as cell viability at 250 ug/ml by MTT assay. It is filed as cell-based. Particulars: chlorocebus sabaeus, read-out: Activity. The essentials:
as §3

Data set [8] in a line: Cytotoxicity against African green monkey Vero cells assessed as cell viability at 500 ug/ml by MTT assay. It is filed as cell-based. Conditions: chlorocebus sabaeus, read-out: Activity. In a few lines: as §3
The nature of data set [9]: Cytotoxicity against African green monkey Vero cells assessed as cell viability at 1000 ug/ml by MTT assay. It is filed as cell-based. Conditions: chlorocebus sabaeus, read-out: Activity. The essentials: as §3
Data set [10] concerns Mus musculus. The data set is described as follows: Antiinflammatory activity in BALB/c mouse assessed as inhibition of croton oil-induced ear edema at 33 mg/kg administered topically on ear measured at 6 hrs. It is filed as functional. Conditions: topical. The essentials: as §2

Calls of active or inactive are those of the source. The calls are words filed in the database; no cut-off is given here.

What is called inhibition in vivo is the percentage by which the read-out fell short of the control. With `O=C1CSC(c2ccc(O)cc2)N1CCN1CCOCC1` (centres undefined), the inhibition result in [1], in [2] and in [3] was “Active” throughout. Moreover, in [4], the inhibition in vivo at 166 mg/kg was 45%. Also, the viability at 62.5 ug/ml in [5] stood at 83%. In [6], the viability at 125 ug/ml was found to be 83%. In [7], the viability at 250 ug/ml is 83%. The viability at 500 ug/ml in data set [8] is 79%. Also, the viability at 1000 ug/ml in data set [9] was found to be 73%.
Turning to `Cc1ccc(C2SCC(=O)N2CCN2CCOCC2)cc1` (centres undefined), the inhibition result in data set [1], in data set [2] and in data set [3] was “Active” each time. Moreover, the inhibition in vivo at 166 mg/kg in [4] turned out to be 42%. Moreover, the viability at 62.5 ug/ml in data set [5] was found to be 87%. Besides, in [6], the viability at 125 ug/ml worked out at 87%. Besides, in [7], the viability at 250 ug/ml is 80%. In addition, the viability at 500 ug/ml in [8] came out at 76%. In [9], the viability at 1000 ug/ml stood at 73%.
As for `O=C1CSC(c2cccc([N+](=O)[O-])c2)N1CCN1CCOCC1` (centres undefined), the inhibition entry in data set [1], in [2] and in [3] was “Active” throughout. Further, the inhibition in vivo at 166 mg/kg in data set [4] is 48%. Also, the viability at 62.5 ug/ml in data set [5] was 100%. Further, the viability at 125 ug/ml in [6] came to 100%. In [7], the viability at 250 ug/ml stood at 100%. Besides, in data set [8], the viability at 500 ug/ml is 92%. In addition, in data set [9], the viability at 1000 ug/ml is 92%.
Turning to `O=C1CSC(c2ccccc2[N+](=O)[O-])N1CCN1CCOCC1` (centres undefined), the inhibition entry in data set [1], in data set [2] and in [3] was “Active” throughout. Also, the inhibition in vivo at 166 mg/kg in [4] amounted to 50%. Moreover, the viability at 62.5 ug/ml in [5] amounted to 98%. Also, the viability at 125 ug/ml in data set [6] is 98%. Also, the viability at 250 ug/ml in [7] was determined as 98%. Also, the viability at 500 ug/ml in data set [8] came out at 91%. Besides, the viability at 1000 ug/ml in data set [9] worked out at 83%.
For `COc1ccc2c(c1)c(CC(=O)O)c(C)n2C(=O)c1ccc(Cl)cc1` [INDOMETHACIN], the inhibition in vivo at 33 mg/kg in data set [10] was 58%.
Regarding `O=C1CSC(c2ccc(F)cc2)N1CCN1CCOCC1` (centres undefined), the inhibition entry in data set [1], in data set [2] and in data set [3] was “Active” each time. Also, the inhibition in vivo at 166 mg/kg in data set [4] amounted to 39%. In addition, the viability at 62.5 ug/ml in [5] was 100%. Further, the viability at 125 ug/ml in data set [6] was found to be 100%. The viability at 250 ug/ml in data set [7] was 100%. The viability at 500 ug/ml in data set [8] amounted to 91%. Further, the viability at 1000 ug/ml in [9] was found to be 89%.
`O=C1CSC(c2ccc(Cl)cc2)N1CCN1CCOCC1` (centres undefined): the inhibition entry in [1], in data set [2] and in data set [3] was “Active” throughout. Also, in data set [4], the inhibition in vivo at 166 mg/kg was found to be 44%. Also, the viability at 62.5 ug/ml in data set [5] is 87%. For the same compound, the viability at 125 ug/ml in data set [6] worked out at 87%. For the same compound, the viability at 250 ug/ml in data set [7] was 87%. Besides, the viability at 500 ug/ml in [8] turned out to be 76%. In addition, the viability at 1000 ug/ml in [9] was found to be 74%.
With `COc1ccc(C2SCC(=O)N2CCN2CCOCC2)cc1` (centres undefined), the inhibition entry in [1], in [2] and in data set [3] was “Active” each time. Also, the inhibition in vivo at 166 mg/kg in [4] turned out to be 54%. In data set [5], the viability at 62.5 ug/ml was determined as 100%. The viability at 125 ug/ml in [6] stood at 100%. Further, in data set [7], the viability at 250 ug/ml worked out at 100%. Further, the viability at 500 ug/ml in [8] worked out at 90%. Also, the viability at 1000 ug/ml in data set [9] was 89%.
